We go through 48 sequences from the EternaBench riboswitch data.

Broadly, the apparent Kd is the concentration giving half-maximal binding under the conditions of the assay.

For the data set, the system named is MS2 coat protein. Nature of the data set: apparent Kd, MS2 coat protein; higher = weaker binding; RNA-MaP array; FMN 200 µM where present. The procedure, abridged:
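Apparent Kd: the median of filtered binding-curve fits from single clusters. Designs were transcribed on Illumina sequencing-chip clusters by stalled E. coli RNA polymerase and titrated with SNAP-549-labelled MS2 coat protein from 0.7 or 1.5 nM, doubling to 3 µM, in 100 mM Tris-HCl pH 7.5, 80 mM KCl, 4 mM MgCl2, BSA, DTT, yeast tRNA and Tween-20. Each series ran without and then with constant ligand, and green signal was normalised to red-channel RNA signal and control-cluster median Fmax.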

The mark [1] stands for this setting: designed as: OFF switch for flavin mononucleotide, no ligand.
Where [2] appears, read: ligand present: flavin mononucleotide, designed as: OFF switch for flavin mononucleotide.
Where [3] appears, read: designed as: ON switch for flavin mononucleotide, no ligand.
Where [4] appears, read: ligand present: flavin mononucleotide, designed as: ON switch for flavin mononucleotide.

Take “GGAUCCAUGUAGAAGGCUGUCUUAAAAUAGGACAGAGGAUAUACAUGAGGAUCACCCAUGUACUCCUUUAAAAGGAUCCAAAUA”: the “apparent Kd” value reads like this: under setting [1], 5.5 nM; under setting [2], 8.65 nM.
The corresponding values for “ACAUGAAAUCGAGGAUAUGCAAAAAAAAAAAAAGCAGAAGGCGAAAAAAAAACUCGAAAAAACAUGAGGAUCACCCAUGUAAAA” are 26.4 nM and 22.9 nM.
The corresponding values for “AACGGGUCAGGAUAUUGUUAGUUUAGUUGUUUGUAUUAGUUCGAGAAGGGACAUGAGGAUCACCCAUGUGGUAA” are 66.1 nM and 62 nM.
The corresponding values for “UUUUACAUAGGAUAUAGUUGCUUUUACAUGAGGAUCACCCAUGUCUCUCCUCUCUCUCUUCUAGAAGGAUGUUUCU” are 54.7 nM and 46.5 nM.
For the sequence “CGCAUCUCUACAAUUCCUUCACAUGAGGAUCACCCAUGUAGGGAGGAUAUGCAAGCUUAUUGGCGGCAGAAGGCCCUGCAAUGG”, the “apparent Kd” value under setting [1] is 142 nM and the “apparent Kd” value under setting [2] turned out to be 127 nM.
For “AAGGACAGAGGAUAUACAUAGAUACAGAUUCAUGUAGAACUACAUGAGGAUCACCCAUGUAGAAGGCUGUCCUA”, the “apparent Kd” value runs as follows: under setting [1], 30.7 nM; under setting [2], 285 nM.
The corresponding values for “AAUCUGUAGCAGAAGGUCAUUUUUAUAAAUAAACUGGUGACAUGAGGAUCACCCAUGUAAACGUUGAAGGAUAUGCAUUCUAUU” are 44.9 nM and 52.5 nM.
The corresponding values for “AAUAUGAGCUGGUUUAAAUCCGAAACAUGAGGAUCACCCAUGUAGGAUAUCAGCACGAUAAGUGCUGAGAAGGACAUCCAGCUC” are 15.6 nM and 15 nM.
For “AAGUCAGCAGGAUAUGCGAUGUUGGGCUAGAUAGCGUGACCACAUGAGGAUCACCCAUGUAGAAGGGCUGGCUA” the same measures were 37.4 nM and 43.7 nM.
For the sequence “GCGUAACAUGAGGAUCACCCAUGUACCCGAGAAUUCGGGUGUAGAAGGGUGACCGGUCGUUUGGCACAGGAUAUACACGCUGUG”, the “apparent Kd” value is, setting by setting: under setting [3], 37.1 nM; under setting [4], 11.5 nM.
The corresponding values for “CCGGAAACGGGUAGCUGUACAUGAGGAUCACCCAUGUGAUCAUAGGAUAUGGAACCUAAUUGGUUCCAGAAGGAUGUCAGCUAC” are 237 nM and 598 nM.
On to “AAUAGUAAGUAGAAGGUAGUAAGUAUGUUAAUCUUGUUAACAUGAGGAUCACCCAUGUAGACUACUAAGGAUAUACAUCGAUAG”, for which the “apparent Kd” value by setting is: under setting [1], 14.3 nM; under setting [2], 13.7 nM.
The corresponding values for “AAUUGAAACGUAGGAUAUCGCUAUUAAUUAAUUCGAGAAGGACGUACAUGAGGAUCACCCAUGUUUAAUGGUGUAGUUUAGUUG” are 179 nM and 252 nM.
“UGUCGUAGCAGAGGAUAUUACAUGAGGAUCACCCAUGUAUGAACCAAUAGCUGGAAACAGCAAUGUAAGAAGGCUGCUCCGACA”: the “apparent Kd” value under setting [1] came to 13.2 nM and the “apparent Kd” value under setting [2] was found to be 158 nM.
The corresponding values for “CCGAGGCGAGGAUAUACAUGAGGAUCACCCAUGUCUGACCGACGCGCGCCAGGCAUAUGUAGAAGGCGCCGGAA” are 31.5 nM and 138 nM.
For the sequence “AGCUAGUACGAAGGAUAUACAAACAUGAGGAUCACCCAUGUAUACAUGGUUUGAUGAGACUACAUGUAGAAGGUCGUACUAGCA”, the “apparent Kd” value by setting is: under setting [3], 506 nM; under setting [4], 796 nM.
As to “AAGAAACAUGAGGAUCACCCAUGUGUAAAUAUGGGAGGAUAUACAAGGACGUAAGUCAAGGUAGAAGGCCUAAGAA”, the “apparent Kd” value under setting [3] was determined as 172 nM and the “apparent Kd” value under setting [4] came out at 32.7 nM.
With “GGAUCUGAAACAGAUCCAAUACGAACAUGAGGAUCACCCAUGUAGGAUAUGCUACUCAAAGAGUAGCAGAAGGACAUGUGUCUU”, the “apparent Kd” value came to 24.3 nM under setting [1] and 147 nM under setting [2].
On to “GCCGGAGCAGGAUAUCUAAUAUAUCACAUGAGGAUCACCCAUGUCCAGCGAAAGCUGGAGGGAGAAGGGCUCUGGC”, for which the “apparent Kd” value came to 164 nM under setting [1] and 44.4 nM under setting [2].
For the sequence “GCGGUAUUGUAAGGAUAUACUCUGUGAUGAAGAGUAGAAGGUACUUACAUGAGGAUCACCCAUGUUUUUCGUAAAAGUUACCGC”, the “apparent Kd” value by setting is: under setting [3], 16.2 nM; under setting [4], 10.6 nM.
Take “UGUUGUUCAGGAUAUGGUGUGUUAUACAUGAGGAUCACCCAUGUGGGUCCUGGUUUGGCGUCAGAAGGGAAUGUUG”: the “apparent Kd” value under setting [1] amounted to 539 nM and the “apparent Kd” value under setting [2] amounted to 396 nM.
As to “CGAGCUCGUGUGAGGAUAUACCUAUGGAUACAUAGGUAGAAGGCACAUGAGGAUCACCCAUGUCCUAGAGCUCG”, the “apparent Kd” value is 92 nM under setting [1] and 679 nM under setting [2].
In the case of “CUUUAGUGAGGAUAUGUGGCUUCGAUCGUGAGAUCGAGGCUACAGAAGGCACAUGAGGAUCACCCAUGUUCCUG”, the “apparent Kd” value came out at 15.7 nM under setting [1] and 48.5 nM under setting [2].
The corresponding values for “GCCAGGAUGUGAGGAUAUGCUGAGGAUAACUCAGCAGAAGGCACAUGAGGAUCACCCAUGUAAACCUAUAAUAAAUACCCUGGC” are 12.1 nM and 24.4 nM.
The corresponding values for “GCCAGGCAUGUAGGAUAUCCAUUGCGUCGCGUUGGAGAAGGGCAGCACACAUGAGGAUCACCCAUGUGGUCACCCAUGUAGUGU” are 612 nM and 594 nM.
The corresponding values for “GCAGGUUAAGUCAGGAUAUACCUAUGGAUACAUAGGUAGAAGGGACAUGAGGAUCACCCAUGUGACUCGCCUGC” are 26.9 nM and 95.8 nM.
On to “UUUUUUCCUCAUGUACAUGAGGAACAUGAGGAUCACCCAUGUAGAAGGAUUUCCCUUAAAUUAAGAUAGGAUAUACAUAUAUUU”, for which the “apparent Kd” value under setting [1] worked out at 87 nM and the “apparent Kd” value under setting [2] came out at 70.5 nM.
For “CCUCCCUGAGGAUAUCCACCCUCAUACAUGAGGAUCACCCAUGUUCAACCCUGGGUUCCCGGAGAAGGCAGAUUUC” the same measures were 115 nM and 134 nM.
Turning to “AACGGGUGGGUAGGAUAUGGCUAUGUCUCAUUGCUAGAAGGACCAGCUGCUACAUGAGGAUCACCCAUGUCGUAGUGCACCCAG”, the “apparent Kd” value runs as follows: under setting [3], 421 nM; under setting [4], 33.5 nM.
Take “CUUGUGUUAGGAUAUGCGCCCUGAAGAAGCAGGGCCAGAGAGCAGAAGGAACAUGAGGAUCACCCAUGUGUGAC”: the “apparent Kd” value runs as follows: under setting [1], 60.3 nM; under setting [2], 51.2 nM.
For “AAAAUACAUGAGGAUCACCCAUGUUAGGAUAUCCAAGGCCUGACCCUCAAGGUCAGGCGGAGAAGGGAUGUGGU” the same measures were 50.4 nM and 51.3 nM.
“UCCACUGCUGAGAAGGGAUACGUCUGGGUCGCAUCAGGAUAUCGAUACAGUGCAGCAUGAGGACAUGAGGAUCACCCAUGUGUG”: the “apparent Kd” value under setting [3] turned out to be 102 nM and the “apparent Kd” value under setting [4] turned out to be 49.6 nM.
For “CGUCGUCUACGACGCACAUGAGGAUCACCCAUGUGGCAGACACAGGAUAUCCGUUGGAAUGUCCAGGAGAAGGGUGAUCGCAUA” the same measures were 38.6 nM and 77.5 nM.
For “GGCGAAGAGGCUAACAUGAGGAUCACCCAUGUGGACUCAUGGUAGGAUAUGCUGUACAAAGUACAGCAGAAGGGCCGCUGAGCC” the same measures were 146 nM and 663 nM.
For the sequence “CGCUCUAUAUAUUAGGCAAGAAUCAGAAGGCGUUACAUGAGGAUCACCCAUGUUUUGUAUAGUAACGAGGAUAUGAUAUGAGCG”, the “apparent Kd” value runs as follows: under setting [1], 13.6 nM; under setting [2], 14.5 nM.
With “GAUUAACAUGAGGAUCACCCAUGUCGUAUUAUGGGAGGAUAUACGUGGACCGUAGUCCGCGUAGAAGGCCUAAUUG”, the “apparent Kd” value under setting [3] was 93.8 nM and the “apparent Kd” value under setting [4] came out at 28.7 nM.
Take “CGUCUGGAUCAAGGAUAUGUCAAGACGCUCCGCGUACACAUGAGGAUCACCCAUGUCAACAAAUGACAGAAGGUGAUAAUGGCC”: the “apparent Kd” value under setting [3] came to 80.3 nM and the “apparent Kd” value under setting [4] was found to be 444 nM.
For “AGCUUCGGUGUCAGGAUAUGGGAAAGGGAACUUACCCAGAAGGGACAUGAGGAUCACCCAUGUGGCUUGACAUG”, the “apparent Kd” value under setting [1] turned out to be 45.3 nM and the “apparent Kd” value under setting [2] stood at 109 nM.
With “ACAACAGGCAGAGGAUAUGACUGGGUAGGAGUAACAUGAGGAUCACCCAUGUUAGAAGGCUGCGUCAAACAGCGAAAGGUACGC”, the “apparent Kd” value is, setting by setting: under setting [1], 52.4 nM; under setting [2], 91.6 nM.
The corresponding values for “GUCGAUGUAGGAUAUUUCCACCCGCACAUGAGGAUCACCCAUGUGACCUUUUUCCGCUGGAAAGAAGGACGCGACA” are 19.8 nM and 28.4 nM.
As to “GCAGCUCCUGACAUGAGGAUCACCCAUGUUUAAUUAUUAAAUCAGGAUAUCCUCUCGAAACGAGAGGAGAAGGGAUAAGCUGCU”, the “apparent Kd” value came out at 4.83 nM under setting [3] and 5.33 nM under setting [4].
With “ACGUUACAUGAGGAUCACCCAUGUGAGGAUAUGGUGCGGUAGUGUCCUGUCGCGUACUCCAGAAGGCGCGGGUG”, the “apparent Kd” value stood at 204 nM under setting [1] and 147 nM under setting [2].
For “GGUACUCAAAGAGUACCAAUACGAACAUGAGGAUCACCCAUGUAGGAUAUGCUACUCAAAGAGUAGCAGAAGGACAUGUGCCUG” the same measures were 17.9 nM and 95.1 nM.
For “AUGCGACAUGAGGAUCACCCAUGUGAGGAUAUGGCCUGUUUGGCGUGUGCUGGCUCUGUCAGAAGGCGCGUGGG” the same measures were 103 nM and 270 nM.
On to “GCUGGACAAGGAUAUACAUUCGUGCUUCGGCACGUAAGAUCACAUGAGGAUCACCCAUGUAGAAGGUGUCCAGC”, for which the “apparent Kd” value is, setting by setting: under setting [1], 67.8 nM; under setting [2], 612 nM.
For “GGCGGCGCGGGCCACCGCAGGGCCAGAAGGACAUGAGGAUCACCCAUGUGGCAGGACAGGGCGGUGUAGGAUAUGGCAGGCUCG” the same measures were 11.9 nM and 43.3 nM.
The corresponding values for “GUCUUCCUAGGAUAUACAUGAGGAUCACCCAUGUACAGUUUCGUCUUGGGAUACUCGCGUAGAAGGAGGUGGUU” are 33.2 nM and 37.3 nM.
As for “GCAUACAUUCGAGGAUAUCGGUGAACAAAUUAACGAGAAGGCGAUAGAAUGUUUCAUCUUAUGAACAUGAGGAUCACCCAUGUA”, the “apparent Kd” value is 39.3 nM under setting [3] and 27.9 nM under setting [4].
